Assay outcomes deposited in PubChem by several laboratories.
Rows were chosen to be rich in hits. Some 1.2% of all compounds tested hit in one or more screens of this group.
CaV13 FRET inh: Disruptors of the CACNA1D IQ motif to Ca2+-dependent inactivation inhibitor domain association, primary screening, Förster resonance energy transfer in intact living …; HEK cells, CFP/YFP FRET ICDI-IQ, plate reader, 10 min; percent FRET-ratio fall versus neutral wells; inhibition, % at 12.3 µM; 340,000 tested, 0.098% active;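 active = mean replicate inhibition of at least 30% and at least 1% of replicates passing that level; inconclusive = only one of the two criteria is met; inactive = neither criterion is met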;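 also: 0% = median of the neutral control wells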
Runt-CBFb FRET: Runt domain-CBFb interaction inhibition; AID 1496; inhibition, % at 20 µM; 220,000 tested, 0.46% active; Cerulean-Runt/Venus-CBFb FRET ratio 530/480, 1 h; Q01196+Q13951;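 active = inhibition over about 50% at 20 µM in the single-dose screen, limit read from the data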;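 also: 0% = DMSO wells and 100% = excess unlabeled CBFb competitor control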
Target sequence (Q01196 whole entry, looked up, the tested form may be a part): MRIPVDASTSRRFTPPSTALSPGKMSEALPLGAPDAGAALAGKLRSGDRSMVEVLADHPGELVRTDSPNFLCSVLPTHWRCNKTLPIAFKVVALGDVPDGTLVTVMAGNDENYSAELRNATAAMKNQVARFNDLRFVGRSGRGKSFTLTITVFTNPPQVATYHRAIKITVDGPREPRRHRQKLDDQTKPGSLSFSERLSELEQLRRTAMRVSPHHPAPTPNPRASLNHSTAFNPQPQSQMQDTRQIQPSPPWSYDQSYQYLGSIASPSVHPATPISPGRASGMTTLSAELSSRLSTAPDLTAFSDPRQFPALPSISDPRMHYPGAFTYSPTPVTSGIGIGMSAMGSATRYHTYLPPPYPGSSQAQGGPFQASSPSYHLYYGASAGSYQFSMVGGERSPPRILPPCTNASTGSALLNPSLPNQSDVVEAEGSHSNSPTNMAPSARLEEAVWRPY
Target sequence (Q13951 whole entry, looked up, the tested form may be a part): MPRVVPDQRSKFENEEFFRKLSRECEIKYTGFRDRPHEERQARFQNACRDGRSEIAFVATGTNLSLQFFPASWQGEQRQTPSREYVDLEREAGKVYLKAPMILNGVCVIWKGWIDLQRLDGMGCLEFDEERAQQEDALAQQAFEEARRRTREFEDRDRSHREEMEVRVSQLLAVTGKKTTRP
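test system = Cerulean-Runt domain fusion protein, energy donor | probe or stimulus = Venus-CBFb binding partner, 100 nM | incubation = two 1 h room-temperature incubations shielded from light | detection = fluorescence energy transfer, 422 nm excitation, 530/480 nm emission | measure = loss of energy transfer signal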
RanGTP-Imp inh: inhibitors of RanGTP-importin-beta interaction, primary screen, biochemical, FRET, CFP-Ran, YFP-importin-beta, homogeneous. inhibition, % (test concentration not listed). 300,000 tested, 1.1% active. cell-free CFP-Ran/YFP-importin-beta FRET ratio;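 active = more than half of the replicate wells show a fall in the fluorescence ratio signal beyond about 16%, limit read from the data, passing the limit was not always enough; inconclusive = exactly half of the replicate wells pass the set limit; inactive = fewer than half of replicates pass the limit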;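 also: 0% = DMSO wells and 100% = Ran loaded with GDP instead of GTP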
Runt-SMMHC FRET: Runt domain-CBFb-SMMHC interaction inhibition. Q01196+Q13951. Cerulean-Runt/Venus-CBFb-SMMHC FRET ratio 530/480, 1 h. inhibition, % at 20 µM. 220,000 tested, 0.74% active;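 active = mean inhibition across duplicate retests at 20 µM reaching about 50%, limit read from the data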;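 also: 0% = DMSO wells and 100% = wells with excess untagged CBFb-SMMHC; inhibitors lower the FRET ratio by blocking Runt binding to CBFb-SMMHC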
An asterisk follows results filed as active; ? = inconclusive; · = not tested or not shown; + = active, no number.

SMILES | CaV13 FRET inh | Runt-CBFb FRET | RanGTP-Imp inh | Runt-SMMHC FRET
O=C1c2ccccc2NC(c2cccnc2)N1c1ccccc1F (centres undefined) | -8 | 5 | 0 | 6
COc1cc(OC)c(C2CC(=O)N3CN(c4ccc(C)cc4)CSC3=C2C#N)cc1OC (centres undefined) | -5 | 101* | -93 | 101*
O=C(Nc1ccccn1)N1CCOCC1 | -4 | 1 | -2 | 2
NS(=O)(=O)c1ccc(N/N=C/c2ccc(O)cc2O)c([N+](=O)[O-])c1 | -7 | -1 | ? | 0
Nc1ccc(CCn2ccnc2)cc1 | -13 | · | -6 | ·
O=S(=O)(c1ccsc1)N1CC=C(c2ccccc2)CC1 | · | · | -3 | ·
N#CC(C(=O)OC1CCCCC1)c1nc2ccccc2nc1N1CCCCC1 (centres undefined) | -7 | -14 | 17* | -44
COCCNC(=O)c1c(N)n(/N=C/c2cccs2)c2nc3ccccc3nc12 | -1 | 62* | 95* | 24
CCCCCCc1cc2cc(S(=O)(=O)c3ccc(F)cc3)c(=O)oc2cc1O | 53* | 19 | 167* | 63*
COc1ccc(NC(=O)CSc2nc(C)cc(C(F)(F)F)n2)cc1 | · | 0 | -4 | -1
CCOC(=O)C1=C(CSc2nc(C)ccc2C#N)OC(N)=C(C#N)C1c1cccc(OC)c1OC (centres undefined) | -4 | 24 | 18* | 8
CCOC(=O)c1[nH]c2c(c1-c1ccccc1)C(=O)CC(c1ccc(OC)c(OC)c1)C2 (centres undefined) | -2 | 102* | 1 | 3
CCN1CCc2c(sc(NC(=O)CN3C(=O)c4ccccc4C3=O)c2C(N)=O)C1 | -2 | 62* | -4 | 102*
CCOC(=O)N1CCC(NC(=O)CCCN2C(=O)CSc3ncccc32)CC1 | · | 0 | 6 | -3
COC(=O)[C@]12C[C@H](CC(=O)NCc3cccc(C(F)(F)F)c3)C(=O)N(Cc3ccccc3)C1=C[C@H](C(C)(C)C)O[C@@H]2C | -11 | · | · | ·
CCOc1ccc(C2C(C#N)=C(N)SC(N)=C2C#N)c(OCC)c1 | · | 15 | 19* | 32
COCCN1C=C(C(=O)OC)C(c2ccccc2C(F)(F)F)C(C(=O)OC)=C1 | · | 122* | 56* | 82*
Cc1cccc(NC(=S)N/N=C/c2ccc(Cl)c([N+](=O)[O-])c2)c1 | -5 | 0 | 44* | -25
CCC(C)(C)n1nnnc1C(c1cc2cccc(C)c2[nH]c1=O)N1CCN(C(=O)c2ccco2)CC1 (centres undefined) | -3 | -18 | 17* | -131
O=C(Nc1ccc2c(c1)OCCO2)c1ccc(NC(=O)C2CCCO2)cc1 (centres undefined) | 93* | -1 | -3 | -1
COc1cc(/C=C2\CCCc3c2nc2ccccc2c3C(=O)O)cc(Br)c1O | -5 | · | 0 | ·
COc1ccc(CNC(=O)c2c(N)n(CCCN3CCOCC3)c3nc4ccccc4nc23)cc1 | · | 18 | 97* | 81*
CCOC(=O)C1CCCN(c2nc3c(C)cccn3c(=O)c2/C=C(\C#N)C(=O)NCc2ccco2)C1 (centres undefined) | -5 | 121* | -1 | 4
Cc1cccn2c(=O)c(/C=C(\C#N)C(=O)NCc3ccco3)c(N3CCCCCC3)nc12 | -5 | 97* | -5 | -8
CCC(CC)c1nnc(NC(=O)C2COc3ccccc3O2)s1 (centres undefined) | -6 | -1 | 21* | 1
SMILES | CaV13 FRET inh | Runt-CBFb FRET | RanGTP-Imp inh | Runt-SMMHC FRET
COC(=O)c1cc2c(-c3ccccc3)c(C)c3ccccn3c-2c1C(=O)OC | · | 9 | 27* | 9
CCO[C@@H]1OC(C(=O)N2CCOCC2)=C[C@H](c2coc3ccccc3c2=O)[C@H]1CCCO | -10 | -1 | 3 | 0
CS(=O)(=O)C1=NSC2=NC(=O)/C(=C\c3ccc(OC(=O)c4ccco4)c(Br)c3)C(=N)N21 | -3 | · | 7 | ·
CC(=Nc1cccc(C)c1)c1sc2ccccc2c1O | · | 33 | 26* | 68*
CCCOc1ccc2cc(C(=O)NCc3ccccc3)c(=O)oc2c1 | -1 | · | 59* | ·
Cc1cc(N)n2nc(C)c(-c3ccccc3)c2n1 | -4 | 95* | ? | -11
CCN(CC)c1ccc2c(C)c(Cl)c(=O)oc2c1 | + | 20 | 108* | 91*
CCn1c(SCC(=O)c2ccccc2)nc2sc3c(c2c1=O)CCN(C)C3 | 9 | 10 | 8 | 85*
Cc1ccc(S(=O)(=O)c2c(N)n(CCCN(C)C)c3nc4ccccc4nc23)cc1 | -19 | 8 | 1 | 21
CCN(C(=O)c1c(C)noc1C)c1c(N)n(Cc2ccccc2)c(=O)[nH]c1=O | -5 | · | · | ·
CCCCCCOc1ccc(/C=c2\s/c(=C(/C#N)C(=O)NCc3ccco3)n(-c3ccccc3)c2=O)cc1 | -4 | -250 | 27* | 8
